Reference: ChEMBL document CHEMBL1152312, “Neopyrrolomycins with broad spectrum antibacterial activity” (2009)
Values after ≈ are worked out from the molar mass of the structure shown. Active and inactive are the calls of the source. The calls are words filed in the database; no cut-off is given here.

Legend:
Staphylococcus aureus [1] = assay: Antibacterial activity against Linezolid, methicillin-resistant Staphylococcus aureus 1725 by microdilution method; format: functional
Procedure, shortened: (§1)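 MIC values from CLSI broth microdilution. Strains came from the ATCC collection and from clinical isolates.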

[2] = system: Staphylococcus epidermidis; assay: Antibacterial activity against methicillin-resistant Staphylococcus epidermidis 1452 by microdilution method; format: functional; procedure, shortened: as §1
Staphylococcus aureus [3] = assay: Antibacterial activity against methicillin-sensitive Staphylococcus aureus 100 ATCC 29213 by microdilution method; format: functional; procedure, shortened: as §1
[4] = system: Haemophilus parainfluenzae; assay: Antibacterial activity against Haemophilus parainfluenzae 2319 ATCC 7901 by microdilution method; format: functional; procedure, shortened: as §1
Enterococcus faecium [5] = assay: Antibacterial activity against vancomycin-resistant Enterococcus faecium 1254 by microdilution method; format: functional; procedure, shortened: as §1
Staphylococcus aureus [6] = assay: Antibacterial activity against methicillin-resistant Staphylococcus aureus 2170 by microdilution method; format: functional; procedure, shortened: as §1
[7] = system: Staphylococcus epidermidis; assay: Antibacterial activity against methicillin-sensitive Staphylococcus epidermidis 1597 by microdilution method; format: functional; procedure, shortened: as §1
Escherichia coli [8] = assay: Antibacterial activity against Escherichia coli 102 ATCC 25922 by microdilution method; format: functional; procedure, shortened: as §1
Streptococcus pyogenes = assay: Antibacterial activity against Streptococcus pyogenes 723 by microdilution method; format: functional; procedure, shortened: as §1
Enterococcus faecium [9] = assay: Antibacterial activity against vancomycin-sensitive Enterococcus faecium 843 by microdilution method; format: functional; procedure, shortened: as §1
Serratia marcescens = assay: Antibacterial activity against Serratia marcescens 1635 by microdilution method; format: functional; procedure, shortened: as §1
Haemophilus influenzae [10] = assay: Antibacterial activity against Haemophilus influenzae 1224 ATCC 49247 by microdilution method; format: functional; procedure, shortened: as §1
Haemophilus influenzae [11] = assay: Antibacterial activity against ampicillin-resistant Haemophilus influenzae 1742 by microdilution method; format: functional; procedure, shortened: as §1
Staphylococcus aureus [12] = assay: Antibacterial activity against vancomycin-intermediate Staphylococcus aureus 2012 by microdilution method; format: functional; procedure, shortened: as §1
Streptococcus pneumoniae [13] = assay: Antibacterial activity against penicillin-resistant Streptococcus pneumoniae 940 by microdilution method; format: functional; procedure, shortened: as §1
Klebsiella pneumoniae [14] = assay: Antibacterial activity against Klebsiella pneumoniae 2239 by microdilution method; format: functional; procedure, shortened: as §1
Streptococcus pneumoniae [15] = assay: Antibacterial activity against penicillin-resistant Streptococcus pneumoniae 748 by microdilution method; format: functional; procedure, shortened: as §1
Staphylococcus aureus [16] = assay: Antibacterial activity against Linezolid, methicillin-resistant Staphylococcus aureus 1651 by microdilution method; format: functional; procedure, shortened: as §1
Streptococcus pneumoniae [17] = assay: Antibacterial activity against quinolone-resistant Streptococcus pneumoniae 376 by microdilution method; format: functional; procedure, shortened: as §1
Klebsiella pneumoniae [18] = assay: Antibacterial activity against ampicillin beta-lactamase, multidrug-resistant Klebsiella pneumoniae 2262 by microdilution method; format: functional; procedure, shortened: as §1
Streptococcus agalactiae = assay: Antibacterial activity against Streptococcus agalactiae 2033 by microdilution method; format: functional; procedure, shortened: as §1
Staphylococcus aureus [19] = assay: Antibacterial activity against methicillin-resistant Staphylococcus aureus 1137 by microdilution method; format: functional; procedure, shortened: as §1
Moraxella catarrhalis = assay: Antibacterial activity against Moraxella catarrhalis 557 by microdilution method; format: functional; procedure, shortened: as §1
Pseudomonas aeruginosa [20] = assay: Antibacterial activity against Pseudomonas aeruginosa 1473 by microdilution method; format: functional; procedure, shortened: as §1
Staphylococcus aureus [21] = assay: Antibacterial activity against vancomycin-intermediate Staphylococcus aureus 2018 by microdilution method; format: functional; procedure, shortened: as §1
Staphylococcus aureus [22] = assay: Antibacterial activity against community-acquired Staphylococcus aureus 2144 by microdilution method; format: functional; procedure, shortened: as §1
[23] = system: Staphylococcus epidermidis; assay: Antibacterial activity against Staphylococcus epidermidis 495 by microdilution method; format: functional; procedure, shortened: as §1
Streptococcus pneumoniae [24] = assay: Antibacterial activity against Streptococcus pneumoniae 1195 ATCC 49619 by microdilution method; format: functional; procedure, shortened: as §1
Escherichia coli [25] = assay: Antibacterial activity against extended spectrum beta-lactamase-producing Escherichia coli 2269 by microdilution method; format: functional; procedure, shortened: as §1
Streptococcus pneumoniae [26] = assay: Antibacterial activity against quinolone-resistant Streptococcus pneumoniae 379 by microdilution method; format: functional; procedure, shortened: as §1
Streptococcus pneumoniae [27] = assay: Antibacterial activity against multidrug-resistant Streptococcus pneumoniae 933 by microdilution method; format: functional; procedure, shortened: as §1
Enterococcus faecalis = assay: Antibacterial activity against vancomycin-resistant Enterococcus faecalis 846 by microdilution method; format: functional; procedure, shortened: as §1
Streptococcus pneumoniae [28] = assay: Antibacterial activity against penicillin-susceptible Streptococcus pneumoniae 866 by microdilution method; format: functional; procedure, shortened: as §1
NHDF = assay: Cytotoxicity against NHDF cells after 48 hrs by celltiter glow assay; format: functional; conditions: Homo sapiens
Procedure, shortened: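 Fibroblasts kept at 37 °C, 5% CO2 in FGM-2 medium, passage ≤16. Seeded at 1.25 × 10^5 cells/mL 24 h before dosing. Compounds dissolved in DMSO, tested 0.6–128 µg/mL at 1% final DMSO for 48 h. Viability by CellTiter-Glo luminescence, expressed as percent of DMSO control.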

Escherichia coli [29] = assay: Antibacterial activity against Escherichia coli 1411 by microdilution method; format: functional
Procedure, shortened: (§2)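 MIC determined by CLSI broth microdilution; organisms were ATCC strains and clinical isolates.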

Streptococcus pneumoniae [30] = assay: Antibacterial activity against Streptococcus pneumoniae 49619 by microdilution method; format: functional; procedure, shortened: as §2
HepG2 = assay: Cytotoxicity against human HepG2 cells assessed as effect on cell viability at 43 ug/mL after 48 hrs by celltiter glow assay; format: functional, cell-based
Procedure, shortened: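 HepG2 grown in MEM with 10% heat-inactivated FBS, 0.10 mM nonessential amino acids, 1 mM pyruvate, 37 °C, 5% CO2. Seeded at 1.25 × 10^5 cells/mL 24 h before treatment. DMSO-dissolved compounds tested over 0.6–128 µg/mL (1% final DMSO) for 48 h. Luminescent CellTiter-Glo viability read-out relative to DMSO control; CC90 taken.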

Enterococcus faecium [31] = assay: Antibacterial activity against vancomycin-resistant Enterococcus faecium 700221 by microdilution method; format: functional; procedure, shortened: as §1
Staphylococcus aureus [32] = assay: Antibacterial activity against methicillin-sensitive Staphylococcus aureus 29213 by microdilution method; format: functional; procedure, shortened: as §1
Staphylococcus aureus [33] = assay: Antibacterial activity against methicillin-resistant Staphylococcus aureus 43300 by microdilution method; format: functional; procedure, shortened: as §1
Klebsiella pneumoniae [34] = assay: Antibacterial activity against Klebsiella pneumoniae 4352 by microdilution method; format: functional; procedure, shortened: as §2
Pseudomonas aeruginosa [35] = assay: Antibacterial activity against Pseudomonas aeruginosa 27853 by microdilution method; format: functional; procedure, shortened: as §2
Staphylococcus aureus [36] = assay: Antibacterial activity against methicillin-sensitive Staphylococcus aureus 6538 by microdilution method; format: functional; procedure, shortened: as §1
Escherichia coli [37] = assay: Antibacterial activity against Escherichia coli 25922 by microdilution method; format: functional; procedure, shortened: as §2

CN[C@H](CC(C)C)C(=O)N[C@H]1C(=O)N[C@@H](CC(N)=O)C(=O)N[C@H]2C(=O)N[C@H]3C(=O)N[C@H](C(=O)N[C@H](C(=O)O)c4cc(O)cc(O)c4-c4cc3ccc4O)[C@H](O)c3ccc(c(Cl)c3)Oc3cc2cc(c3O[C@@H]2O[C@H](CO)[C@@H](O)[C@H](O)[C@H]2O[C@H]2C[C@](C)(N)[C@H](O)[C@H](C)O2)Oc2ccc(cc2Cl)[C@H]1O [VANCOMYCIN]
MIC90 (Staphylococcus aureus [1]): 2 µg/mL (≈ 1.38 µM) | MIC90 [2]: 4 µg/mL (≈ 2.76 µM) | MIC90 (Staphylococcus aureus [3]): 2 µg/mL (≈ 1.38 µM) | MIC90 [4]: 64 µg/mL (≈ 44.2 µM) | MIC90 (Enterococcus faecium [5]): > 64 µg/mL | MIC90 (Staphylococcus aureus [6]): 1 µg/mL (≈ 0.69 µM) | MIC90 [7]: 2 µg/mL (≈ 1.38 µM) | MIC90 (Escherichia coli [8]): > 64 µg/mL | MIC90 (Streptococcus pyogenes): 0.5 µg/mL (≈ 0.345 µM) | MIC90 (Enterococcus faecium [9]): 2 µg/mL (≈ 1.38 µM) | MIC90 (Serratia marcescens): > 64 µg/mL | MIC90 (Haemophilus influenzae [10]): > 64 µg/mL | MIC90 (Haemophilus influenzae [11]): > 64 µg/mL | MIC90 (Staphylococcus aureus [12]): 16 µg/mL (≈ 11 µM) | MIC90 (Streptococcus pneumoniae [13]): 0.25 µg/mL (≈ 0.173 µM) | MIC90 (Klebsiella pneumoniae [14]): > 64 µg/mL | MIC90 (Streptococcus pneumoniae [15]): 0.5 µg/mL (≈ 0.345 µM) | MIC90 (Staphylococcus aureus [16]): 1 µg/mL (≈ 0.69 µM) | MIC90 (Streptococcus pneumoniae [17]): 0.2 µg/mL (≈ 0.138 µM) | MIC90 (Klebsiella pneumoniae [18]): > 64 µg/mL | MIC90 (Streptococcus agalactiae): 0.5 µg/mL (≈ 0.345 µM) | MIC90 (Staphylococcus aureus [19]): 1 µg/mL (≈ 0.69 µM) | MIC90 (Moraxella catarrhalis): > 64 µg/mL | MIC90 (Pseudomonas aeruginosa [20]): > 64 µg/mL | MIC90 (Staphylococcus aureus [21]): 8 µg/mL (≈ 5.52 µM) | MIC90 (Staphylococcus aureus [22]): 0.12 µg/mL (≈ 0.0828 µM) | MIC90 [23]: 2 µg/mL (≈ 1.38 µM) | MIC90 (Streptococcus pneumoniae [24]): 0.25 µg/mL (≈ 0.173 µM) | MIC90 (Escherichia coli [25]): > 64 µg/mL | MIC90 (Streptococcus pneumoniae [26]): 0.5 µg/mL (≈ 0.345 µM) | MIC90 (Streptococcus pneumoniae [27]): 1 µg/mL (≈ 0.69 µM) | MIC90 (Enterococcus faecalis): > 64 µg/mL | MIC90 (Streptococcus pneumoniae [28]): 0.5 µg/mL (≈ 0.345 µM)

Oc1cc(Cl)cc(Cl)c1-n1cc(Cl)c(Cl)c1Cl [NEOPYRROLOMYCIN C]
CC90 (NHDF): 43 µg/mL (≈ 130 µM) | MIC90 (Escherichia coli [29]): 16 µg/mL (≈ 48.3 µM) | MIC90 (Streptococcus pneumoniae [30]): 8 µg/mL (≈ 24.1 µM) | Activity (HepG2): Active | MIC90 (Enterococcus faecium [31]): 2 µg/mL (≈ 6.03 µM) | MIC90 (Staphylococcus aureus [32]): 2 µg/mL (≈ 6.03 µM) | MIC90 (Staphylococcus aureus [33]): 1 µg/mL (≈ 3.02 µM) | MIC90 (Klebsiella pneumoniae [34]): 16 µg/mL (≈ 48.3 µM) | MIC90 (Pseudomonas aeruginosa [35]): 32 µg/mL (≈ 96.6 µM) | MBC (Staphylococcus aureus [36]): 8 µg/mL (≈ 24.1 µM) | MIC90 (Staphylococcus aureus [36]): 2 µg/mL (≈ 6.03 µM) | MIC90 (Escherichia coli [37]): 16 µg/mL (≈ 48.3 µM)
